Reference: ChEMBL document CHEMBL1122781, “[(Aminomethyl)aryloxy]acetic acid esters. A new class of high-ceiling diuretics. 1. Effects of nitrogen and aromatic nuclear substitution” (J Med Chem, 1984)

Assays:
Canis familiaris [1] = assay: Diuretic activity was evaluated by measuring amount of Cl- during 0-6 hr in urine of normotensive saline loaded dogs at 0.03mg/kg, po; format: ADME, organism-based, Canis lupus familiaris; settings: dog, in vivo
Method in brief: (§1)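 Conscious female dogs, each given one oral dose per experiment. Urine and heparinized venous plasma were taken at each collection time. Urine was centrifuged and chilled, and plasma was separated within 30 min. Both were assayed for Na+, K+, Cl−, urate and glucose. Results are mean excretion in mequiv kg−1 (6 h)−1, with at least two dogs per dose.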

Rattus norvegicus [2] = assay: Diuretic activity was evaluated by measuring amount of K+ during 0-6 hr in urine of normotensive saline loaded rats at 30.0mg/kg, po; format: ADME, organism-based; settings: in vivo, 30 mg/kg
Method in brief: (§2)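 Male normotensive Sprague–Dawley rats (275–375 g), eight per group. Test compound or vehicle (0.2% methylcellulose in water, 2 mL/kg) is given by mouth, followed at once by a 0.9% saline load equal to 5% of body weight. Rats are housed in metabolism cages without food or water. Urine is collected at 2, 6 and 24 h and assayed for Na+, K+, Cl−, uric acid and osmolality.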

Canis familiaris [3] = assay: Diuretic activity was evaluated by measuring amount of Na+ during 0-6 hr in urine of normotensive saline loaded dogs at 0.1 mg/kg, po; format: ADME, organism-based, Canis lupus familiaris; design: dose 0.1 mg/kg, route oral; settings: dog, in vivo
Method in brief: (§3)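 Conscious dogs, each given a single oral dose per experiment, with at least two dogs per dose. Urine volume is measured; aliquots are centrifuged and chilled. Heparinized venous blood (4 mL) is drawn at each urine collection. Urine and plasma are analyzed for Na+, K+, Cl−, urate and glucose. Result is mean Na+ excretion in mequiv kg−1 (6 h)−1.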

Canis familiaris [4] = assay: Diuretic activity was evaluated by measuring amount of Na+ during 0-6 h in urine of normotensive saline loaded dogs at 10.0mg/kg, po; format: ADME, organism-based, Canis lupus familiaris; settings: dog, in vivo, 10 mg/kg; method in brief: as §3
Canis familiaris [5] = assay: Diuretic activity was evaluated by measuring amount of Na+ during 0-6 hr in urine of normotensive saline loaded dogs at 3.0mg/kg, po; format: ADME, organism-based, Canis lupus familiaris; settings: dog, in vivo, 3 mg/kg; method in brief: as §3
[6] = Diuretic activity was evaluated by measuring amount of Na+ during 0-6 hr in urine of normotensive […] monkey at 1 mg/kg, po; format: ADME, organism-based; design: dose 1 mg/kg, route oral; settings: simiiformes, in vivo
Method in brief: (§4)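 Male and female cynomolgus monkeys, fasted 16–18 h with water until dosing, six per dose. Compound or vehicle is given through a nasogastric tube, then a 50 mL/kg water load. No food or water for 6 h in metabolism cages. Urine is collected at 0–1, 1–2, 2–4 and 4–6 h and analyzed for electrolytes, uric acid and glucose.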

[7] = Diuretic activity was evaluated by measuring amount of Na+ during 0-6 hr in urine of normotensive […] monkey at 30mg/kg, po; format: ADME, organism-based; settings: simiiformes, in vivo; method in brief: as §4
Rattus norvegicus [8] = assay: Diuretic activity was evaluated by measuring amount of Na+ during 0-6 hr in urine of normotensive saline loaded rats at 1.0mg/kg, po; format: ADME, organism-based; settings: in vivo, 1 mg/kg; method in brief: as §2
Rattus norvegicus [9] = assay: Diuretic activity was evaluated by measuring amount of Na+ during 0-6 h in urine of normotensive saline loaded rats at 10.0 mg/kg, po; format: ADME, organism-based; design: dose 10 mg/kg, route oral; settings: in vivo; method in brief: as §2
Rattus norvegicus [10] = assay: Diuretic activity was evaluated by measuring amount of Na+ during 0-6 h in urine of normotensive saline loaded rats at 100.0 mg/kg, po; format: ADME, organism-based; design: dose 100 mg/kg, route oral; settings: in vivo; method in brief: as §2
Rattus norvegicus [11] = assay: Diuretic activity was evaluated by measuring amount of Na+ during 0-6 h in urine of normotensive saline loaded rats at 3.0 mg/kg, po; format: ADME, organism-based; design: dose 3 mg/kg, route oral; settings: in vivo; method in brief: as §2
Rattus norvegicus [12] = assay: Diuretic activity was evaluated by measuring amount of Cl- during 0-6 hr in urine of normotensive saline loaded rats at 10.0mg/kg, po; format: ADME, organism-based; settings: in vivo, 10 mg/kg
Method in brief: (§5)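 Male Sprague–Dawley rats (275–375 g), fed and watered ad libitum before testing but not during it, eight per group. Compound in 0.2% methylcellulose/water given orally at 2 mL/kg, immediately followed by a 0.9% saline load equal to 5% of body weight. Rats were kept in individual metabolism cages. Urine was sampled at 2, 6 and 24 h for volume, Na+, K+, Cl−, uric acid and osmolality.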

Rattus norvegicus [13] = assay: Diuretic activity was evaluated by measuring amount of Cl- during 0-6 h in urine of normotensive saline loaded rats at 30.0 mg/kg, po; format: ADME, organism-based; design: dose 30 mg/kg, route oral; settings: in vivo; method in brief: as §5
Canis familiaris [14] = assay: Diuretic activity was evaluated by measuring amount of K+ during 0-6 hr in urine of normotensive saline loaded dogs at 0.3mg/kg, po; format: ADME, organism-based, Canis lupus familiaris; settings: dog, in vivo; method in brief: as §1
Canis familiaris [15] = assay: Diuretic activity was evaluated by measuring amount of K+ during 0-6 hr in urine of normotensive saline loaded dogs at 10.0mg/kg, po; format: ADME, organism-based, Canis lupus familiaris; settings: dog, in vivo, 10 mg/kg; method in brief: as §1
Canis familiaris [16] = assay: Diuretic activity was evaluated by measuring amount of K+ during 0-6 hr in urine of normotensive saline loaded dogs at 3.0mg/kg, po; format: ADME, organism-based, Canis lupus familiaris; settings: dog, in vivo, 3 mg/kg; method in brief: as §1
[17] = Diuretic activity was evaluated by measuring amount of Cl- during 0-6 h in urine of normotensive […] monkey at 10mg/kg, po; format: ADME, organism-based; settings: simiiformes, in vivo
Method in brief: (§6)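 Male and female cynomolgus monkeys, fasted 16–18 h with water until dosing, six per dose. Compound or vehicle was given by pediatric nasogastric tube, followed at once by a 50 mL/kg water load. Monkeys were kept in metabolism cages without food or water for 6 h. Urine was collected at 0–1, 1–2, 2–4 and 4–6 h, and volume, electrolytes, uric acid and glucose were measured.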

[18] = Diuretic activity was evaluated by measuring amount of Cl- during 0-6 h in urine of […] monkey at 30 mg/kg, po; format: ADME, organism-based; design: dose 30 mg/kg, route oral; settings: simiiformes, in vivo; method in brief: as §6
[19] = Diuretic activity was evaluated by measuring amount of Cl- during 0-6 h in urine of normotensive […] monkey at 3 mg/kg, po; format: ADME, organism-based; design: dose 3 mg/kg, route oral; settings: simiiformes, in vivo; method in brief: as §6
Rattus norvegicus [20] = assay: Diuretic activity was evaluated by measuring amount of Cl- during 0-6 hr in urine of normotensive saline loaded rats at 1.0mg/kg, po; format: ADME, organism-based; settings: in vivo, 1 mg/kg; method in brief: as §5
Rattus norvegicus [21] = assay: Diuretic activity was evaluated by measuring amount of K+ during 0-6 hr in urine of normotensive saline loaded rats at 10.0mg/kg, po; format: ADME, organism-based; settings: in vivo, 10 mg/kg; method in brief: as §5
Rattus norvegicus [22] = assay: Percent change of arterial blood pressure in spontaneously hypertensive rats at the dose of 10 mg/kg (p.o.) after 24 hr (control BP(mm Hg)=219); format: functional; settings: route oral
Rattus norvegicus [23] = assay: Percent change of arterial blood pressure in spontaneously hypertensive rats at the dose of 10 mg/kg (p.o.) after 6 hr (control BP(mm Hg)=219); format: functional; settings: route oral
Rattus norvegicus [24] = assay: Percent change of arterial blood pressure in spontaneously hypertensive rats at the dose of 1 mg/kg (p.o.) after 24 hr (control BP(mm Hg)=215); format: functional; settings: route oral
Rattus norvegicus [25] = assay: Percent change of arterial blood pressure in spontaneously hypertensive rats at the dose of 1 mg/kg (p.o.) after 6 hr (control BP(mm Hg)=215); format: functional; settings: route oral
Rattus norvegicus [26] = assay: Percent change of arterial blood pressure in spontaneously hypertensive rats at the dose of 3 mg/kg (p.o.) after […] (control BP(mm Hg)=221); format: functional; settings: route oral
Rattus norvegicus [27] = assay: Percent change of arterial blood pressure in spontaneously hypertensive rats at the dose of 3 mg/kg (p.o.) after 24 hr (control BP(mm Hg)=221); format: functional; settings: route oral
Rattus norvegicus [28] = assay: Percent change of arterial blood pressure in spontaneously hypertensive rats at the dose of 3 mg/kg (p.o.) after 6 hr (control BP(mm Hg)=221); format: functional; settings: route oral
Canis familiaris [29] = assay: Diuretic activity was evaluated by measuring amount of Cl- during 0-6 h in urine of normotensive saline loaded dogs at 10.0 mg/kg, po; format: ADME, organism-based, Canis lupus familiaris; design: dose 10 mg/kg, route oral; settings: dog, in vivo; method in brief: as §1

Structure (SMILES): CCOC(=O)COc1ccc(C(=O)c2ccc(O)c(CN)c2)c(Cl)c1Cl.Cl
- Diuretic activity (Canis familiaris [1]): 0.5 m equiv kg-1
- Diuretic activity (Rattus norvegicus [2]): 3.8 m equiv kg-1
- Diuretic activity (Canis familiaris [3]): 0.7 m equiv kg-1
- Diuretic activity (Canis familiaris [4]): 6.3 m equiv kg-1
- Diuretic activity (Canis familiaris [5]): 7.5 m equiv kg-1
- Diuretic activity [6]: 2.7 m equiv kg-1
- Diuretic activity [7]: 6.4 m equiv kg-1
- Diuretic activity (Rattus norvegicus [8]): 12.8 m equiv kg-1
- Diuretic activity (Rattus norvegicus [9]): 14 m equiv kg-1
- Diuretic activity (Rattus norvegicus [10]): 13.8 m equiv kg-1
- Diuretic activity (Rattus norvegicus [11]): 13.9 m equiv kg-1
- Diuretic activity (Rattus norvegicus [12]): 16.4 m equiv kg-1
- Diuretic activity (Rattus norvegicus [13]): 17.4 m equiv kg-1
- Diuretic activity (Canis familiaris [14]): 1 m equiv kg-1
- Diuretic activity (Canis familiaris [15]): 1.7 m equiv kg-1
- Diuretic activity (Canis familiaris [16]): 1.8 m equiv kg-1
- Diuretic activity [17]: 7.2 m equiv kg-1
- Diuretic activity [18]: 6.9 m equiv kg-1
- Diuretic activity [19]: 5.3 m equiv kg-1
- Diuretic activity (Rattus norvegicus [20]): 14.8 m equiv kg-1
- Diuretic activity (Rattus norvegicus [21]): 3.3 m equiv kg-1
- Change (Rattus norvegicus [22]): -19%
- Change (Rattus norvegicus [23]): -24%
- Change (Rattus norvegicus [24]): -6%
- Change (Rattus norvegicus [25]): -11%
- Change (Rattus norvegicus [26]): -22%
- Change (Rattus norvegicus [27]): -14%
- Change (Rattus norvegicus [28]): -13%
- Diuretic activity (Canis familiaris [29]): 7 m equiv kg-1
